Reference: ChEMBL document CHEMBL4017468, “Synthesis and biological evaluation of pyrimidine derivatives with diverse azabicyclic ether/amine as novel GPR119 agonist” (Bioorg Med Chem Lett, 2017)

Target: T1, Glucose-dependent insulinotropic receptor (Homo sapiens, UniProt Q8TDV5)
T1 sequence (Q8TDV5 whole entry): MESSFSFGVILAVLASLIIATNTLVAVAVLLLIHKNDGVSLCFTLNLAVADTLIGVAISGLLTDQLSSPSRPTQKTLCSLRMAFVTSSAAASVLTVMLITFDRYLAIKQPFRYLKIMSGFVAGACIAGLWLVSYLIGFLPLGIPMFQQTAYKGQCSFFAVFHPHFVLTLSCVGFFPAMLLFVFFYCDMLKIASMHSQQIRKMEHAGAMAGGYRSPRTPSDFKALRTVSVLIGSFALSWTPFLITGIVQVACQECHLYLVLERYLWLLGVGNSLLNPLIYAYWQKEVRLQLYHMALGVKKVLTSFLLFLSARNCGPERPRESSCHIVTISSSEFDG
Assay: Agonist activity at human GPR119 expressed in HEK293 cells assessed as increase in cAMP stimulation measured after 60 mins by TR-FRET assay
Assay type: functional, cell-based
Summary of the method: (§1)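 HEK293 cells seeded at 4×10^3 cells/well, grown 24 h, then transiently transfected with a GPR119 expression plasmid using Lipofectamine/Plus. After 24 h, compounds were added in KRBH buffer with 0.1% BSA and 500 μM IBMX for 60 min at 37 °C. Cells were lysed 10 min at room temperature (50 mM phosphate, 1 M KF, 1.25% Triton X-100, pH 7.0). cAMP was read by HTRF. EC50 was taken as the concentration giving 50% of OEA-stimulated cAMP, and %max as the response relative to maximal OEA effect.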

SMILES	EC50
CC(C)(C)OC(=O)N1CC2CC1CC2Oc1ncnc(Nc2ccc(S(C)(=O)=O)cc2F)c1[N+](=O)[O-] (stereo unspecified)	0.0056 µM
CC(C)(C)OC(=O)N1CC2CCC1CC2Oc1ncnc(Nc2ccc(S(C)(=O)=O)cc2F)c1[N+](=O)[O-] (stereo unspecified)	> 10 µM
CC(C)(C)OC(=O)N1CC2CC1CC2Oc1ncnc(Nc2ccc(S(C)(=O)=O)cc2)c1[N+](=O)[O-] (stereo unspecified)	0.11 µM
CC(C)(C)OC(=O)N1CC2CC(Oc3ncnc(Nc4ccc(S(C)(=O)=O)cc4)c3[N+](=O)[O-])C1C2 (stereo unspecified)	0.315 µM
CC(C)(C)OC(=O)N1CC2CC(Oc3ncnc(Nc4ccc(S(C)(=O)=O)cc4F)c3[N+](=O)[O-])C1C2 (stereo unspecified)	0.0777 µM
CC(C)(C)OC(=O)N1C[C@@H]2CC[C@@H]1C[C@@H]2Oc1ncnc(Nc2ccc(S(C)(=O)=O)cc2F)c1[N+](=O)[O-] (relative stereo)	0.0012 µM
CC(C)(C)OC(=O)N1CC2CC(Nc3ncnc(Nc4ccc(S(C)(=O)=O)cc4F)c3[N+](=O)[O-])C1C2 (stereo in doubt; 27e) [listing 1 of 2 here]	0.053 µM
CC(C)(C)OC(=O)N1CC2CC(Nc3ncnc(Nc4ccc(S(C)(=O)=O)cc4)c3[N+](=O)[O-])C1C2 (stereo in doubt; 27f) [listing 1 of 2 here]	> 1 µM
CC(C)(C)OC(=O)N1CC2CC(Nc3ncnc(Nc4ccc(S(C)(=O)=O)cc4F)c3[N+](=O)[O-])C1C2 (stereo in doubt; 27g) [listing 1 of 2 here]	0.236 µM
CC(C)(C)OC(=O)N1CC2CC(Nc3ncnc(Nc4ccc(S(C)(=O)=O)cc4)c3[N+](=O)[O-])C1C2 (stereo in doubt; 27h) [listing 1 of 2 here]	> 10 µM
CC(C)(C)OC(=O)N1CC2CC1CC2Nc1ncnc(Nc2ccc(S(C)(=O)=O)cc2F)c1[N+](=O)[O-] (stereo in doubt; 27i) [listing 1 of 2 here]	0.0049 µM
CC(C)(C)OC(=O)N1CC2CC1CC2Nc1ncnc(Nc2ccc(S(C)(=O)=O)cc2)c1[N+](=O)[O-] (stereo in doubt; 27j) [listing 1 of 2 here]	0.0482 µM
CC(C)(C)OC(=O)N1CC2CC1CC2Nc1ncnc(Nc2ccc(S(C)(=O)=O)cc2F)c1[N+](=O)[O-] (stereo in doubt; 27k) [listing 1 of 2 here]	> 10 µM
CC(C)(C)OC(=O)N1CC2CC1CC2Nc1ncnc(Nc2ccc(S(C)(=O)=O)cc2)c1[N+](=O)[O-] (stereo in doubt; 27l) [listing 1 of 2 here]	> 10 µM
CC(C)(C)OC(=O)N1CC2CCC1CC2Oc1ncnc(Nc2ccc(S(C)(=O)=O)cc2)c1[N+](=O)[O-] (stereo in doubt; 27n) [listing 1 of 2 here]	0.0031 µM
CC(C)(C)OC(=O)N1CC2CCC1CC2Oc1ncnc(Nc2ccc(S(C)(=O)=O)cc2)c1[N+](=O)[O-] (stereo in doubt; 27p) [listing 1 of 2 here]	> 10 µM
CC(C)(C)OC(=O)N1CC2CCC1CC2Nc1ncnc(Nc2ccc(S(C)(=O)=O)cc2F)c1[N+](=O)[O-] (stereo in doubt; 27q) [listing 1 of 2 here]	0.0018 µM
CC(C)(C)OC(=O)N1CC2CCC1CC2Nc1ncnc(Nc2ccc(S(C)(=O)=O)cc2)c1[N+](=O)[O-] (stereo in doubt; 27r) [listing 1 of 2 here]	0.0056 µM
CC(C)(C)OC(=O)N1CC2CCC1CC2Nc1ncnc(Nc2ccc(S(C)(=O)=O)cc2F)c1[N+](=O)[O-] (stereo in doubt; 27s) [listing 1 of 2 here]	0.0053 µM
CC(C)(C)OC(=O)N1CC2CCC1CC2Nc1ncnc(Nc2ccc(S(C)(=O)=O)cc2)c1[N+](=O)[O-] (stereo in doubt; 27t) [listing 1 of 2 here]	0.0064 µM

Target: T2, Glucose-dependent insulinotropic receptor (Homo sapiens) (UniProt Q8TDV5)
T2 sequence (whole entry): T1 sequence (Q8TDV5 whole entry)
Assay: Agonist activity at human GPR119 expressed in HEK293 cells assessed as increase in cAMP stimulation measured after 60 mins by TR-FRET assay relative to oleoylethanolamide
Assay type: functional, cell-based
Summary of the method: as §1

SMILES	%max
CC(C)(C)OC(=O)N1CC2CC1CC2Oc1ncnc(Nc2ccc(S(C)(=O)=O)cc2F)c1[N+](=O)[O-] (stereo unspecified)	86.7%
CC(C)(C)OC(=O)N1CC2CCC1CC2Oc1ncnc(Nc2ccc(S(C)(=O)=O)cc2F)c1[N+](=O)[O-] (stereo unspecified)	32.9%
CC(C)(C)OC(=O)N1CC2CC1CC2Oc1ncnc(Nc2ccc(S(C)(=O)=O)cc2)c1[N+](=O)[O-] (stereo unspecified)	101%
CC(C)(C)OC(=O)N1CC2CC(Oc3ncnc(Nc4ccc(S(C)(=O)=O)cc4)c3[N+](=O)[O-])C1C2 (stereo unspecified)	58.4%
CC(C)(C)OC(=O)N1CC2CC(Oc3ncnc(Nc4ccc(S(C)(=O)=O)cc4F)c3[N+](=O)[O-])C1C2 (stereo unspecified)	52.6%
CCCCCCCC/C=C\CCCCCCCC(=O)NCCO	100%
CC(C)(C)OC(=O)N1C[C@@H]2CC[C@@H]1C[C@@H]2Oc1ncnc(Nc2ccc(S(C)(=O)=O)cc2F)c1[N+](=O)[O-] (relative stereo)	112%
CC(C)(C)OC(=O)N1CC2CC(Nc3ncnc(Nc4ccc(S(C)(=O)=O)cc4F)c3[N+](=O)[O-])C1C2 (stereo in doubt; 27e) [listing 2 of 2 here]	76.7%
CC(C)(C)OC(=O)N1CC2CC(Nc3ncnc(Nc4ccc(S(C)(=O)=O)cc4)c3[N+](=O)[O-])C1C2 (stereo in doubt; 27f) [listing 2 of 2 here]	38.9%
CC(C)(C)OC(=O)N1CC2CC(Nc3ncnc(Nc4ccc(S(C)(=O)=O)cc4F)c3[N+](=O)[O-])C1C2 (stereo in doubt; 27g) [listing 2 of 2 here]	63.4%
CC(C)(C)OC(=O)N1CC2CC(Nc3ncnc(Nc4ccc(S(C)(=O)=O)cc4)c3[N+](=O)[O-])C1C2 (stereo in doubt; 27h) [listing 2 of 2 here]	21.6%
CC(C)(C)OC(=O)N1CC2CC1CC2Nc1ncnc(Nc2ccc(S(C)(=O)=O)cc2F)c1[N+](=O)[O-] (stereo in doubt; 27i) [listing 2 of 2 here]	97%
CC(C)(C)OC(=O)N1CC2CC1CC2Nc1ncnc(Nc2ccc(S(C)(=O)=O)cc2)c1[N+](=O)[O-] (stereo in doubt; 27j) [listing 2 of 2 here]	94.3%
CC(C)(C)OC(=O)N1CC2CC1CC2Nc1ncnc(Nc2ccc(S(C)(=O)=O)cc2F)c1[N+](=O)[O-] (stereo in doubt; 27k) [listing 2 of 2 here]	34.8%
CC(C)(C)OC(=O)N1CC2CC1CC2Nc1ncnc(Nc2ccc(S(C)(=O)=O)cc2)c1[N+](=O)[O-] (stereo in doubt; 27l) [listing 2 of 2 here]	25.1%
CC(C)(C)OC(=O)N1CC2CCC1CC2Oc1ncnc(Nc2ccc(S(C)(=O)=O)cc2)c1[N+](=O)[O-] (stereo in doubt; 27n) [listing 2 of 2 here]	71.9%
CC(C)(C)OC(=O)N1CC2CCC1CC2Oc1ncnc(Nc2ccc(S(C)(=O)=O)cc2)c1[N+](=O)[O-] (stereo in doubt; 27p) [listing 2 of 2 here]	44.7%
CC(C)(C)OC(=O)N1CC2CCC1CC2Nc1ncnc(Nc2ccc(S(C)(=O)=O)cc2F)c1[N+](=O)[O-] (stereo in doubt; 27q) [listing 2 of 2 here]	104%
CC(C)(C)OC(=O)N1CC2CCC1CC2Nc1ncnc(Nc2ccc(S(C)(=O)=O)cc2)c1[N+](=O)[O-] (stereo in doubt; 27r) [listing 2 of 2 here]	78.9%
CC(C)(C)OC(=O)N1CC2CCC1CC2Nc1ncnc(Nc2ccc(S(C)(=O)=O)cc2F)c1[N+](=O)[O-] (stereo in doubt; 27s) [listing 2 of 2 here]	63.2%
CC(C)(C)OC(=O)N1CC2CCC1CC2Nc1ncnc(Nc2ccc(S(C)(=O)=O)cc2)c1[N+](=O)[O-] (stereo in doubt; 27t) [listing 2 of 2 here]	58.1%
